Where no end group is shown, it is not given here. ROX = carboxy-X-rhodamine

The target in assay [1] is T1, IL-1β (Homo sapiens, UniProt P01584). Put plainly: On-bead binding assay by fluorescence microscopy. To be noted: on PEGA beads, 50 nM ROX-IL-1β. Summed up:
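Human IL-1β came from a codon-optimised gene with an N-terminal His-tag, expressed in E. coli BL21(DE3) and purified by Ni-NTA then size exclusion in PBS. It was labelled with 3 equiv ROX-NHS for 1 h at room temperature, excess dye removed on G-25 gel filtration, and quantified by 660 nm protein assay. Acetylated beads without β-body served as negative control. ROX read at 560/14 nm excitation and 605/52 nm emission.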

The test system of the next assay is IL-1α. Kind of assay: On-bead binding specificity test. On the set-up: species or system human. To be noted: 50 nM ROX-IL-1α, PEGA beads, Figure 4B.
Another assay deals with IL-2. Kind of assay: Sandwich assay for IL-2. Type of assay: binding, human. To be noted: for detection of IL-2 in sandwich assay: capture bead-4 plus detection ROX-5, 50 nM IL-2, deionized water; for bead fluorescence in sandwich assay before protein addition: capture bead-4 plus detection ROX-5, deionized water, no IL-2.
Assay [2] is described as follows: Unspecific interaction between capture and detection β-body. Type of assay: binding. The method in brief:
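Capture β-body was covalently linked to PEGA1900 beads and mixed in solution with purified ROX-labelled detection β-body, with no target protein added. For the IL-1β pair, incubation was in deionised water in glass vials for 3 h. Beads were then imaged by wide-field fluorescence microscopy for ROX at 560/14 nm excitation and 605/52 nm emission.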

The target in assay [3] is T1, IL-1β. Kind of assay: Sandwich assay for IL-1β. The assay is classed as binding. To be noted: capture 10 with detection ROX-2, 50 nM IL-1β, deionized water.
The subject of the next assay is IL-6. Put plainly: Sandwich assay for IL-6. Type of assay: binding, human. To be noted: capture 6 / ROX-labeled 7, with 0.05–0.1 M urea, 20 nM IL-6.
Assay [4] deals with T2, GFP (Aequorea victoria, UniProt P42212, F64L/H231L/S65T). Kind of assay: Binding of GFP from E. coli cell lysate to β-body beads. To be noted: beads with lysed E. coli cells expressing GFP. The method in brief:
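PEGA beads carrying the test compound incubated with lysed E. coli cells expressing GFP. Bead-bound GFP imaged by wide-field fluorescence microscopy (ex 482/18 nm, em 520/28 nm). For capture, beads washed with water, bound GFP eluted with PBS, and the eluate analysed by SDS-PAGE alongside the whole-cell lysate.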

Assay [5] deals with T2, GFP. Put plainly: Affinity purification of GFP from cell lysate on PEGA-β-body column, SDS-PAGE. To be noted: packed PEGA column, washed with water, eluted with PBS. The method in brief: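 GFP from Aequorea victoria, with an N-terminal His-tag, was expressed in E. coli BL21(DE3) from a pET plasmid. Culture was in LB with 100 μg/mL ampicillin at 37 °C to mid-exponential phase, then induced with 1 mM IPTG for 18 h at 20 °C. Cells were lysed in 50 mM Tris, 0.5 M NaCl, pH 8.0 with lysozyme and sonication, then clarified. SDS-PAGE gels were Coomassie-stained.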

Assay [6] concerns the target T2, GFP. Kind of assay: On-bead microplate equilibrium binding assay, GFP. Summed up:
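Three equal-sized PEGA beads bearing the test compound per well, in triplicate. Purified His-tagged GFP in Milli-Q water, two-fold serial dilutions from 20 μM. Incubated overnight at room temperature to equilibrium. Per-bead fluorescence quantified by microscopy (1 ms exposure, GFP filter set). Kd from a one-site specific binding nonlinear regression fit; points average 3–6 measurements.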

Assay [7] concerns the target T2, GFP. Kind of assay: On-bead binding assay by fluorescence microscopy. To be noted: on PEGA beads, 50 nM GFP. The method in brief: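 Recombinant N-terminally His-tagged GFP expressed in E. coli BL21(DE3), purified by Ni-NTA then size exclusion in PBS pH 7.4. Concentration from A490 (ε 55 000 M–1 cm–1). PEGA beads bearing the test compound placed in microplate wells with 50 nM GFP. N-acetylated beads served as negative control. Bead fluorescence imaged by microscopy (ex 482/18 nm, em 520/28 nm).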

Assay [8] has as its target T1, IL-1β. Kind of assay: On-bead microplate equilibrium binding assay, IL-1β. Summed up: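 Human IL-1β, N-terminal His-tag, expressed in E. coli BL21(DE3), purified by Ni-NTA and size exclusion. Labelled with 3 equiv ROX-NHS for 1 h at room temperature, free dye removed on G-25. Three compound-bearing PEGA beads per well, in triplicate. Two-fold dilutions from 10 μM in 5 mM phosphate buffer, overnight incubation. ROX fluorescence imaged at 2 ms exposure. Kd from one-site nonlinear fit.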

The target in assay [9] is human recombinant IL-2 (ProSpec) (human, UniProt P60568 21-153). Put plainly: on-bead fluorescence microscopy.
Sequence of human recombinant IL-2 (ProSpec) (P60568 21-153): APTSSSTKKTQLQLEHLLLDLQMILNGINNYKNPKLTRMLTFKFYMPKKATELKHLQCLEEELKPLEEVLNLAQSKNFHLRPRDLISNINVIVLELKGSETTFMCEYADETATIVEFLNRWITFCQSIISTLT

Take ETDTYTETYPGRTITWTITDG [β-body 2]: the “binding of ROX-labeled IL-1β to β-body beads” value at IL-1β [1] is recorded as “binding was observed”. Also, the “binding of ROX-labeled IL-1α to β-body beads (specificity)” value in the assay with IL-1α is on record as “no interaction”.
In the case of NTVTNTMTRPGVTETVTQTDG [β-body 4], in the assay on IL-2, the “detection of IL-2 in sandwich assay” value was “fluorescent beads were then observed exclusively after addition of 50 nM of IL-2” and the “bead fluorescence in sandwich assay before protein addition” value is “no observation of fluorescence on the beads”.
With ROX-ETDTYTETYPGYTSTWTITDG [ROX-2], in assay [2] (ROX-labeled 2 / capture 3 (IL-1β pair)), the “unspecific binding of detection peptide to capture peptide” value was “could not be prevented without affecting at the same time the binding of IL-1β”. Further, on IL-1β [3], the “detection of IL-1β in sandwich assay” value is given as “enabled us to also detect IL-1β in nanomolar concentrations”.
As to ROX-TMTDTDTYPGFTDTLTHAG [ROX-7], the “fluorescence from beads with IL-6 added” value in the assay with IL-6 is reported as “remained strongly fluorescent”. Further, the “unspecific interaction between capture and detection peptide at surface of beads” value in assay [2] (capture 6 / ROX-labeled 7 (IL-6 pair), no urea) is “some unspecific interaction”.
With ROX-TRTLTYTEPGITQTKTEAG [ROX-5], in the assay with IL-2, the “detection of IL-2 in sandwich assay” value is reported as “fluorescent beads were then observed exclusively after addition of 50 nM of IL-2” and the “bead fluorescence in sandwich assay before protein addition” value is given as “no observation of fluorescence on the beads”.
Broadly, the Kd is the free concentration of one partner at which half of the binding sites on the other are occupied at equilibrium, for simple one-to-one binding. A higher Kd goes with lower affinity. Consider TETKTVTITRPKMTWTFTHTVTG [β-body 1], for which, on GFP [4], the “binding of GFP from cell lysate” value was “binding was observed” and the “transfer of fluorescence from lysate to beads” value was “quantitatively transferred from the lysate to the beads”. At GFP [5], the “purification of GFP from cell lysate” value is on record as “a significant up-concentration of GFP was achieved with removal of the majority of other proteins in the cell lysate”. The molecule also came in with a Kd on GFP [6] of 184 ± 28.6 nM. In addition, at GFP [7], the “binding of GFP to β-body beads” value is “binding was observed”.
TWTETYTWTEPGDTQTLTITNTG [β-body 3]: the affinity on IL-1β [8], expressed as Kd, was 610 ± 50 nM.
For the molecule {ROX}-TRTLTYTEPGITQTKTEAG (designed binder) [ROX-labeled β-body 5], the binding result in [9] is given as “binds”.

The record behind these values is PMC6396188 (ACS Central Science, 2019).
